In ChEMBL document CHEMBL2390925, “Further studies on 2-arylacetamide pyridazin-3(2H)-ones: design, synthesis and evaluation of 4,6-disubstituted analogs as formyl peptide receptors (FPRs) agonists” (Eur J Med Chem, 2013):
pEC50: −log10 of the molar value.

How the values were obtained:
HL-60 [1] = experiment: Effect on Ca2+ mobilization in human wild type HL60 cells; type: functional, cell-based
Procedure, shortened: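 Wild-type, non-transfected HL-60 cells, grown without G418, were run in the same Fluo-4 Ca2+ flux assay. Fluorescence was monitored every 5 s for 240 s at room temperature.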

HL-60 [2] = experiment: Cytotoxicity against human wild type HL60 cells at 5 to 20 uM after 60 mins by CellTitre-Glo luminescent assay; type: cell-based; settings: hl-60, 1 h
Procedure, shortened: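 Wild-type HL-60 cells at 3×10^4 cells/well were exposed to 5, 10 or 20 µM compound for 60 min at 37 °C in 5% CO2. Samples were equilibrated to room temperature for 30 min before the CellTiter-Glo luminescence read. Triplicate samples; the experiment was representative of two.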

[3] = biological target: T1, N-formyl peptide receptor 3 (Homo sapiens, UniProt P25089); experiment: Agonist activity at FPR3 (unknown origin) transfected in human HL60 cells assessed as induction of Ca2+ mobilization; type: cell-based, HL-60
T1 sequence (P25089 whole entry): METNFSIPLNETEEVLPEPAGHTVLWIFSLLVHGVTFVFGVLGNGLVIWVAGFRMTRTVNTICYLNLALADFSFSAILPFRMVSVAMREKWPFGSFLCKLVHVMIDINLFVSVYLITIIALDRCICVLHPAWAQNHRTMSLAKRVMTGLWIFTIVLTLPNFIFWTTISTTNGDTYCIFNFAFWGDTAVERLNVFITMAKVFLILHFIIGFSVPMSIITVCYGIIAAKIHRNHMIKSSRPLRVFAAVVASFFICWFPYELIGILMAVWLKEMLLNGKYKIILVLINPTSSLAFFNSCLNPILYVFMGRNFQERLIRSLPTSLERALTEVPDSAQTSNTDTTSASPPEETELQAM

fMet-Leu-Phe receptor = biological target: T2, fMet-Leu-Phe receptor (Homo sapiens, UniProt P21462); experiment: Agonist activity at FPR1 (unknown origin) transfected in human HL60 cells assessed as induction of Ca2+ mobilization; type: functional, cell-based, HL-60
T2 sequence (P21462 whole entry): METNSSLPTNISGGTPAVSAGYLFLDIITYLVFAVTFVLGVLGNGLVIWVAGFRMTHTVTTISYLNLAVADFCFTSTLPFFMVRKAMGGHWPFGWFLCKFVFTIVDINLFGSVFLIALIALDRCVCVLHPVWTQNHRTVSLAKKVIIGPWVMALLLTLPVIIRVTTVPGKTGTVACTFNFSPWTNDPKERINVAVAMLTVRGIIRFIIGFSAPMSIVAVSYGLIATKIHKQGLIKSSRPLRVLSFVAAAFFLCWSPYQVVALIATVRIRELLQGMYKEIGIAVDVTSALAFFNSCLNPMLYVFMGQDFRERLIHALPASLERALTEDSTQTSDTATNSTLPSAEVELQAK

[4] = biological target: T3, N-formyl peptide receptor 2 (Homo sapiens, UniProt P25090); experiment: Agonist activity at FPR2 (unknown origin) transfected in human HL60 cells assessed as induction of Ca2+ mobilization; type: functional, cell-based, HL-60
T3 sequence (P25090 whole entry): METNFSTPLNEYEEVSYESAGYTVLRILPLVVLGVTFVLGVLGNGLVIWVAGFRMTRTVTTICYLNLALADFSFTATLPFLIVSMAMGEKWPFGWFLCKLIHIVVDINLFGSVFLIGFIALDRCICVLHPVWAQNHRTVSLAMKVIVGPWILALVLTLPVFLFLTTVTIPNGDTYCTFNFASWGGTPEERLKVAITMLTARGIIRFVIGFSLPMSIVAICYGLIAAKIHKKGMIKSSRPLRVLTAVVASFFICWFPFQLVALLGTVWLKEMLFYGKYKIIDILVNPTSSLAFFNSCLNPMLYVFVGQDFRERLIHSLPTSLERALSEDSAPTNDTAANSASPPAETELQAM

[5] = biological target: fMet-Leu-Phe receptor 1/2 (Homo sapiens) (UniProt P21462+P25090); experiment: Agonist activity at FPR1/FPR2 in human neutrophils assessed as induction of Ca2+ mobilization relative to fMLF; type: functional
Procedure, shortened: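 Neutrophils from healthy donors were isolated by dextran sedimentation, Histopaque 1077 gradient and hypotonic red cell lysis. […] Peak response was normalized to 5 nM fMLF as 100%. EC50 comes from 5–6 point curves, mean of three experiments with different donors.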

[6] = biological target: T4, fMet-Leu-Phe receptor (Homo sapiens) (UniProt P21462); experiment: Agonist activity at FPR1 (unknown origin) transfected in human HL60 cells assessed as induction of Ca2+ mobilization relative to fMLF; type: functional, cell-based; settings: HL-60
T4 sequence (whole entry): T2 sequence (P21462 whole entry)
Procedure, shortened: (§1)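 Same Fluo-4 Ca2+ flux in transfected HL-60 cells. The peak fluorescence change over baseline was normalized to 5 nM fMLF for FPR1 cells and to 5 nM WKYMVm for FPR2 and FPR3 cells, each taken as 100%. Efficacy was read from 5–6 point dose-response curves.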

[7] = biological target: T5, N-formyl peptide receptor 2 (Homo sapiens) (UniProt P25090); experiment: Agonist activity at FPR2 (unknown origin) transfected in human HL60 cells assessed as induction of Ca2+ mobilization relative to WKYMVm; type: functional, cell-based; settings: HL-60; procedure, shortened: as §1
T5 sequence (whole entry): T3 sequence (P25090 whole entry)

Row | Compound | pEC50 (HL-60 [1]) | Activity (HL-60 [2]) | pEC50 [3] | pEC50 (fMet-Leu-Phe receptor) | pEC50 [4] | Efficacy [5] | Efficacy [6] | Efficacy [7]
1 | Cc1cc(Cc2ccccc2)c(=O)n(CC(=O)Nc2ccc(F)cc2)n1 | < 4.30 | Non-toxic | < 4.30 | < 4.30 | < 4.30 |  |  | 
2 | Cc1cc(Cc2cccc(Cl)c2)c(=O)n(CC(=O)Nc2ccc(Br)cc2)n1 | < 4.30 | Non-toxic | < 4.30 |  |  | 90% | 100% | 
3 | COc1cccc(Cc2cc(-c3ccccc3)nn(CC(=O)Nc3ccc(F)cc3)c2=O)c1 | < 4.30 | Non-toxic | < 4.30 | < 4.30 | < 4.30 |  |  | 
4 | COc1cccc(Cc2cc(-c3cccs3)nn(CC(=O)Nc3ccc4c(c3)OCO4)c2=O)c1 | < 4.30 | Non-toxic | < 4.30 | < 4.30 | < 4.30 |  |  | 
5 | COc1ccc(Cc2cc(-c3ccc(Cl)cc3)nn(CC(=O)Nc3ccc(Br)cc3)c2=O)cc1 | < 4.30 | Non-toxic | < 4.30 | < 4.30 | < 4.30 |  |  | 
6 | COc1cc(Cc2cc(C)nn(CC(=O)Nc3ccc(I)cc3)c2=O)cc(OC)c1 | < 4.30 | Non-toxic | < 4.30 |  |  | 75% | 80% | 
7 | COc1ccc(-c2cc(Cc3cccc(OC)c3)c(=O)n(CC(=O)Nc3ccc(F)cc3)n2)cc1 | < 4.30 | Non-toxic | < 4.30 | < 4.30 | < 4.30 |  |  | 
8 | Cc1cc(N)c(=O)n(CC(=O)Nc2ccc(Br)cc2)n1 | < 4.30 | Non-toxic | < 4.30 |  |  |  | 115% | 85%
9 | COc1ccc(Cc2cc(-c3ccc(F)cc3)nn(CC(=O)Nc3ccc(Br)cc3)c2=O)cc1 | < 4.30 | Non-toxic | < 4.30 | < 4.30 | < 4.30 |  |  | 
10 | Cc1cc(Cc2ccc(C#N)cc2)c(=O)n(CC(=O)Nc2ccc(Br)cc2)n1 | < 4.30 | Non-toxic | < 4.30 | < 4.30 | < 4.30 |  |  | 
11 | Cc1cc(Cc2ccc(C(F)(F)F)cc2)c(=O)n(CC(=O)Nc2ccc(Br)cc2)n1 | < 4.30 | Non-toxic | < 4.30 | < 4.30 | < 4.30 |  |  | 
12 | COc1cccc(Cc2cc(-c3ccc(F)cc3)nn(CC(=O)Nc3ccc4c(c3)OCO4)c2=O)c1 | < 4.30 | Non-toxic | < 4.30 | < 4.30 | < 4.30 |  |  | 
13 | Cc1ccc(=O)n(CC(=O)Nc2ccc(I)cc2)n1 | < 4.30 | Non-toxic | < 4.30 | < 4.30 | < 4.30 |  |  | 
14 | Cc1cc(Cc2cccc(F)c2)c(=O)n(CC(=O)Nc2ccc(Br)cc2)n1 | < 4.30 | Non-toxic | < 4.30 |  |  | 130% | 110% | 
15 | COc1ccc(-c2cc(Cc3cccc(OC)c3)c(=O)n(CC(=O)Nc3ccc4c(c3)OCO4)n2)cc1 | < 4.30 | Non-toxic | < 4.30 | < 4.30 | < 4.30 |  |  | 
16 | COc1ccc(Cc2cc(-c3cccs3)nn(CC(=O)Nc3ccc(Br)cc3)c2=O)cc1 | < 4.30 | Non-toxic | < 4.30 | < 4.30 | < 4.30 |  |  | 
17 | COc1cccc(Cc2cc(-c3cccs3)nn(CC(=O)Nc3ccc(F)cc3)c2=O)c1 | < 4.30 | Non-toxic | < 4.30 | < 4.30 | < 4.30 |  |  | 

Row | Compound | pEC50 (HL-60 [1]) | Activity (HL-60 [2]) | pEC50 [3] | pEC50 (fMet-Leu-Phe receptor) | pEC50 [4] | Efficacy [5] | Efficacy [6] | Efficacy [7]
18 | COc1ccc(Cc2cc(-c3ccc(OC)cc3)nn(CC(=O)Nc3ccc(Br)cc3)c2=O)cc1 | < 4.30 | Non-toxic | < 4.30 | < 4.30 | < 4.30 |  |  | 
19 | COc1cccc(Cc2cc(-c3ccc(Cl)cc3)nn(CC(=O)Nc3ccc4c(c3)OCO4)c2=O)c1 | < 4.30 | Non-toxic | < 4.30 | < 4.30 | < 4.30 |  |  | 
20 | COc1cccc(Cc2cc(-c3ccc(C)cc3)nn(CC(=O)Nc3ccc4c(c3)OCO4)c2=O)c1 | < 4.30 | Non-toxic | < 4.30 | < 4.30 | < 4.30 |  |  | 
21 | COc1cccc(Cc2cc(-c3ccccc3)nn(CC(=O)Nc3ccc4c(c3)OCO4)c2=O)c1 | < 4.30 | Non-toxic | < 4.30 | < 4.30 | < 4.30 |  |  | 
22 | COc1ccc(-c2cc(C)nn(CC(=O)Nc3ccc(Br)cc3)c2=O)cc1 | < 4.30 | Non-toxic | < 4.30 |  |  | 70% | 55% | 
23 | COc1cc(Cc2cc(C)nn(CC(=O)Nc3ccc(Br)cc3)c2=O)cc(OC)c1 | < 4.30 | Non-toxic | < 4.30 | < 4.30 | < 4.30 |  |  | 
24 | Cc1cc(Cc2cccc(Br)c2)c(=O)n(CC(=O)Nc2ccc(Br)cc2)n1 | < 4.30 | Non-toxic | < 4.30 | < 4.30 | < 4.30 |  |  | 
25 | COc1ccc(Cc2cc(-c3ccc(C)cc3)nn(CC(=O)Nc3ccc(Br)cc3)c2=O)cc1 | < 4.30 | Non-toxic | < 4.30 | < 4.30 | < 4.30 |  |  | 
26 | Cc1cc(Cc2cccc3ccccc23)c(=O)n(CC(=O)Nc2ccc(Br)cc2)n1 | < 4.30 | Non-toxic | < 4.30 | 4.86 | < 4.30 |  | 20% | 
27 | COc1cccc(Cc2cc(-c3ccc(C)cc3)nn(CC(=O)Nc3ccc(F)cc3)c2=O)c1 | < 4.30 | Non-toxic | < 4.30 | < 4.30 | < 4.30 |  |  | 
28 | COc1cccc(Cc2cc(C3CCCCC3)nn(CC(=O)Nc3ccc(Br)cc3)c2=O)c1 | < 4.30 | Non-toxic | < 4.30 |  |  | 65% | 80% | 
29 | COc1cccc(Cc2cc(-c3ccc(F)cc3)nn(CC(=O)Nc3ccc(F)cc3)c2=O)c1 | < 4.30 | Non-toxic | < 4.30 | < 4.30 | < 4.30 |  |  | 
30 | Cc1cc(NC(=O)c2ccc(Br)cc2)c(=O)n(CC(=O)Nc2ccc(Br)cc2)n1 | < 4.30 | Non-toxic | < 4.30 | < 4.30 | < 4.30 |  |  | 
31 | COc1ccc(Cc2cc(Cc3ccccc3)nn(CC(=O)Nc3ccc(Br)cc3)c2=O)cc1 | < 4.30 | Non-toxic | < 4.30 | < 4.30 | < 4.30 |  |  | 
32 | CC1=NN(CC(=O)Nc2ccc(I)cc2)C(=O)CC1 | < 4.30 | Non-toxic | < 4.30 | < 4.30 | < 4.30 |  |  | 
33 | COc1cccc(Cc2cc(-c3ccc(Cl)cc3)nn(CC(=O)Nc3ccc(F)cc3)c2=O)c1 | < 4.30 | Non-toxic | < 4.30 | < 4.30 | < 4.30 |  |  | 
